Test [1] relates to HT-29. The experiment in a line: Antiproliferative activity against human HT-29 cells after 48 hrs by MTT assay. Type of test: functional, cell-based. The conditions noted are these: HT-29, 48 h. On the technique in general: Tetrazolium dyes change colour on reduction, which living cells bring about.
A short description of test [2]: Antiproliferative activity against human HCC1428 cells after 48 hrs by MTT assay. The conditions noted are these: HCC1428, 48 h. The test is classed as functional, cell-based.
For test [3], the system named is K562. The experiment in a line: Antiproliferative activity against human K562 cells after 48 hrs by MTT assay. Type of test: functional, cell-based. The conditions noted are these: K562, 48 h.
Test [4] deals with HeLa. The experiment in a line: Antiproliferative activity against human HeLa cells after 48 hrs by MTT assay. Type of test: functional, cell-based.
The subject of test [5] is PC-3. The experiment in a line: Antiproliferative activity against paclitaxel-resistant human PC3 cells after 48 hrs by MTT assay. Type of test: functional, cell-based. The conditions noted are these: PC-3, 48 h.
Test [6] is filed under the species Bos taurus. The experiment in a line: Inhibition of bovine brain tubulin polymerization at 5 uM measured every 1 min for 1 hr by spectrophotometric method. In outline:
(§1)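 Bovine brain tubulin (>97% pure) in G-PEM buffer (80 mM PIPES, 0.5 mM EGTA, 1.0 mM GTP, pH 6.9) with 0.1% DMSO, set up at 4 °C with or without compound, using a commercial HTS kit. Vincristine and taxol at 5 µM as controls. Polymerization followed by A340 every 1 min for 1 h at 37 °C.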

Test [7] is filed under the species Homo sapiens. The experiment in a line: Inhibition of alpha-tubulin polymerization in human HCC1428 cells at 3 uM after 24 hrs by confocal microscopic method. Type of test: cell-based. In outline:
(§2)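 HCC1428 cells grown on glass coverslips and treated 24 h; 1 µM vincristine and DMSO as controls. Fixed in cold methanol/acetone (1:1) 5 min, then blocked 20 min in 3% goat serum with 0.1% Triton X-100. Stained with mouse anti-α-tubulin and a FITC secondary, DAPI 4 µg/mL 15 min. Imaged by confocal microscopy; three independent experiments.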

The species named for test [8] is Homo sapiens. The experiment in a line: Inhibition of alpha-tubulin polymerization in human HCC1428 cells at 6 to 10 uM after 24 hrs by confocal microscopic method. Type of test: cell-based. Put shortly: as §2
Test [9] is filed under the species Homo sapiens. The experiment in a line: Inhibition of alpha-tubulin polymerization in human HCC1428 cells at 3 to 6 uM after 24 hrs by confocal microscopic method. The test is classed as cell-based. Put shortly: as §2
Test [10] is described as follows: Cell cycle arrest in human HCC1428 cells assessed as accumulation at G1 phase at 6 uM after 24 hrs by propidium iodide staining based flow cytometry (reference value: 62.61%). Type of test: functional. For orientation: A flow cytometer gives signals particle by particle.
The nature of test [11]: Cell cycle arrest in human HCC1428 cells assessed as accumulation at G2/M phase at 3 uM after 24 hrs by propidium iodide staining based flow cytometry (reference value: […]%). The test is classed as functional.
Test [12] is described as follows: Cell cycle arrest in human HCC1428 cells assessed as accumulation at S phase at 6 uM after 24 hrs by propidium iodide staining based flow cytometry (reference value: 24.46%). The test is classed as functional.
Test [13] has as its system HCC1428. The experiment in a line: Cell cycle arrest in human HCC1428 cells assessed as accumulation at G2/M phase after 24 hrs by propidium iodide staining based flow cytometry. Type of test: functional.
For test [14], the species on record is Bos taurus. The experiment in a line: Inhibition of bovine brain tubulin polymerization at 5 to 10 uM measured every 1 min for 1 hr by spectrophotometric method. In outline: as §1
A short description of test [15]: Cell cycle arrest in human HCC1428 cells assessed as accumulation at S phase at 3 uM after 24 hrs by propidium iodide staining based flow cytometry (reference value: 24.46%). Type of test: functional.
A short description of test [16]: Cell cycle arrest in human HCC1428 cells assessed as accumulation at G1 phase at 3 uM after 24 hrs by propidium iodide staining based flow cytometry (reference value: 62.61%). The test is classed as functional.
Test [17] relates to HCC1428. The experiment in a line: Antiproliferative activity against human HCC1428 cells at 2 to 4 uM […] by RTCA. The test is classed as functional, cell-based. Put shortly: (§3)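 Real-time impedance (xCELLigence RTCA DP) monitoring of HCC1428 cells plated at 2000 cells/well in E-plate 16. Cells kept in RPMI-1640 with 2% FBS at 37 °C, 5% CO2 throughout. Growth curves recorded over 84 h of compound exposure. Representative of three independent experiments.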

Test [18] can be described thus: Cell cycle arrest in human HCC1428 cells assessed as accumulation at G2/M phase at 6 uM after 24 hrs by propidium iodide staining based flow cytometry (reference value: […]%). The test is classed as functional.
Test [19] in a line: Cell cycle arrest in human HCC1428 cells assessed as accumulation at G1 phase at 1 uM after 24 hrs by propidium iodide staining based flow cytometry (reference value: 62.61%). The test is classed as functional.
Test [20] can be described thus: Cell cycle arrest in human HCC1428 cells assessed as accumulation at G2/M phase at 1 uM after 24 hrs by propidium iodide staining based flow cytometry (reference value: […]%). Type of test: functional.
A short description of test [21]: Cell cycle arrest in human HCC1428 cells assessed as accumulation at S phase at 1 uM after 24 hrs by propidium iodide staining based flow cytometry (reference value: 24.46%). The test is classed as functional.
In test [22] the test system is HCC1428. The experiment in a line: Antiproliferative activity against human HCC1428 cells at 1 uM […] by RTCA. Type of test: functional, cell-based. In outline: as §3
Test [23] is filed under the species Homo sapiens. The experiment in a line: Inhibition of alpha-tubulin polymerization in human HCC1428 cells at 1 uM after 24 hrs by confocal microscopic method. Type of test: cell-based. Put shortly:
as §2

The record followed here is ChEMBL document CHEMBL4007433, “Design, synthesis, biological evaluation and molecular modeling study of novel macrocyclic bisbibenzyl analogues as antitubulin agents” (Eur J Med Chem, 2017).

Counter-ions that a name gives are not always drawn. The source made the active and inactive calls. The calls are words filed in the database; no cut-off is given here.

For the molecule `Oc1cc2ccc1Oc1ccc(cc1)CCc1cccc(O)c1Oc1cccc(c1)CC2`, the half-inhibitory concentration (IC50) in test [1] is 11.6 µM; in test [2] it was 7.69 µM; in [3], 6.06 µM; in test [4], 15.8 µM.
Turning to `Oc1ccc2cc1Oc1ccc(cc1)CCc1cccc(O)c1Oc1ccc(cc1)CC2`, the IC50 was 7.57 µM in test [1]; 9.25 µM in test [2]; 10.9 µM in test [5]; 8.52 µM in test [3]; 10.5 µM in test [4].
On to `CC(=O)O[C@H]1C(=O)[C@@]2(C)[C@H]([C@H](OC(=O)c3ccccc3)[C@]3(O)C[C@H](OC(=O)[C@H](O)[C@@H](NC(=O)c4ccccc4)c4ccccc4)C(C)=C1C3(C)C)[C@]1(OC(C)=O)CO[C@@H]1C[C@@H]2O`, for which, in [6], the inhibition entry is “inactive”.
In the case of `Oc1cc2ccc1Oc1cccc(c1)CCc1ccc(O)c(c1)Oc1ccc(cc1)CC2`, the IC50 in [1] was 12.7 µM; in [2], 22.4 µM; in test [3], 15.7 µM; in [4], 18.9 µM.
As for `Oc1ccc2cc1Oc1ccc(cc1)CCc1ccc(O)c(c1)Oc1cccc(c1)CC2`, the IC50 in [1] was found to be 7.98 µM; in [2], 10.7 µM; in [5] it was 13.4 µM; in test [3], 7.02 µM; in [4], 11.7 µM. Also, the inhibition entry in test [7] is “inactive”. Also, in [8], the inhibition result is “Active”.
In the case of `Oc1ccc2cc1Oc1ccc(cc1)/C=C\c1cccc(O)c1Oc1ccccc1CC2`, the half-maximal inhibitory concentration (IC50) in [1] came out at 9.6 µM; in test [2] it was 17.1 µM; in test [3], 19.2 µM; in [4], 21.9 µM.
The like results for `Oc1ccc2c(c1)CCc1ccc(O)c(c1)Oc1ccc(cc1O)CCc1cccc(O)c1O2` were, in that order, 15.9 µM, 22 µM, 25.3 µM and 26.8 µM.
Turning to `Oc1ccc2cc1Oc1cccc(c1)CCc1ccc(O)c(c1)Oc1ccc(cc1O)CC2`, the IC50 is 12.4 µM in test [1], 19.5 µM in [2], 10.9 µM in [3] and 19.5 µM in test [4].
For `Oc1ccc2cc1Oc1ccc(cc1)CCc1ccc(O)c(c1)Oc1ccc(cc1O)CC2`, the IC50 is 14.8 µM in [1], 20.1 µM in [2], 15.6 µM in test [3] and 29.4 µM in test [4].
`COc1cccc2c1C(=O)c1c(O)c3c(c(O)c1C2=O)C[C@@](O)(C(=O)CO)C[C@@H]3O[C@H]1C[C@H](N)[C@H](O)[C@H](C)O1` [DOXORUBICIN HYDROCHLORIDE]: the IC50 is 1.76 µM in [1]; 1.77 µM in [2]; 16.9 µM in [5]; 0.57 µM in test [3]; 1.23 µM in [4].
As for `COc1cccc2c1Oc1cc(O)c(O)cc1CCc1ccc(O)c(c1)Oc1ccc(cc1)CC2`, the inhibition entry in [9] and in [14] was “Active” throughout. Moreover, the half-inhibitory concentration (IC50) in test [1] was 1.98 µM; in test [2], 1.51 µM; in test [5], 5.51 µM; in test [3] it was 1.74 µM; in [4] it was 2.61 µM. The Activity in test [10] was 3.54%; in test [11], 37.7%; in test [12] it was 11.12%; in [13], “Dose-dependent effect”; in [15] it was 23.66%; in test [16] it was 38.6%. For the same molecule, the Activity in [18] came out at 85.34%. For the same molecule, the result in test [17] was Active.
`CC[C@]1(O)C[C@H]2CN(CCc3c([nH]c4ccccc34)[C@@](C(=O)OC)(c3cc4c(cc3OC)N(C=O)[C@H]3[C@@](O)(C(=O)OC)[C@H](OC(C)=O)[C@]5(CC)C=CCN6CC[C@]43[C@@H]65)C2)C1` [VINCRISTINE]: the results for the Activity in test [19], in test [20] and in [21] were 4.15%, 88.89% and 6.96%, respectively. Also, the outcome in [22] was Active. For the same molecule, the inhibition entry in test [23] and in test [6] was “Active” each time.
Regarding `Oc1ccc2cc1Oc1ccc(cc1)CCc1cccc(O)c1Oc1ccc(cc1O)CC2`, the half-maximal inhibitory concentration (IC50) in test [1] is 17 µM; in test [2], 19.5 µM; in test [3], 24.9 µM; in test [4], 27.4 µM.
Regarding `Oc1ccc2cc1Oc1ccc(cc1)CCc1cccc(O)c1Oc1ccccc1CC2`, the half-maximal inhibitory concentration (IC50) in test [1] was 12.4 µM; in test [2], 19 µM; in test [3] it was 21.6 µM; in test [4], 21.5 µM.
The like results for `Oc1ccc2c(c1)CCc1ccc(O)c(c1)Oc1ccc(cc1)CCc1cccc(O)c1O2` were, in that order, 7.98 µM, 10.8 µM, 14.1 µM and 15.9 µM.
The like results for `Oc1ccc2cc1Oc1ccc(cc1)CCc1ccc(O)c(c1)Oc1ccc(cc1)CC2` were, in that order, 11.5 µM, 15.3 µM, 10.2 µM and 22.7 µM.
Take `Oc1cc2c(cc1O)Oc1c(O)cccc1CCc1ccc(cc1)Oc1cc(ccc1O)CC2`: the concentration for half-maximal inhibition (IC50) came out at 7.51 µM in [1]; 8.46 µM in test [2]; 7.7 µM in test [5]; 6.16 µM in test [3]; 10.4 µM in test [4].
Turning to `Oc1ccc2cc1Oc1ccc(cc1)CCc1cc(O)c(c(O)c1)Oc1cccc(c1)CC2`, the 50% inhibitory concentration (IC50) in test [1] worked out at 20.1 µM; in [2], 25.2 µM; in [3], 29.9 µM; in test [4], 28.3 µM.

Usually IC50 stands for the concentration needed to halve the response being measured. Read a high IC50 as a need for much substance.
